Hsp70 act = Hsp70 transcriptional activation, primary screen. HeLa Hsp70 promoter luciferase reporter, luminescence; scaled: vehicle 0, proteasome-inhibitor control 100%. activation, % at 10 µM. 200,000 tested, 0.04% active;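 active means activation above the mean across all tested compounds plus 3 SD, cutoff set per campaign, cut at about 5.5% in these data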;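 further: 100% = MG132 at 30 µM as the positive control and 0% = DMSO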
NPY2 pot ag = potentiates or activates human NPY-Y2 receptor; P49146; cells expressing NPY-Y2, potentiator/agonist read-out; activation, % at 3.6 µM; 220,000 tested, 0.45% active; in the data active means activation above about 27%;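 further: cells stimulated with NPY near EC25 plus isoproterenol at EC100; 0% = vehicle plus submaximal agonist and 100% = vehicle plus saturating agonist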
NPY Y2 blocker = antagonists of human neuropeptide Y receptor Y2. P49146. NPY-Y2 expressing cells, antagonist mode. inhibition, % at 2.7 µM. 140,000 tested, 0.99% active; in the data active means inhibition above about 17%;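 further: 0% = vehicle with agonist challenge and 100% = reference antagonist with challenge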
Wee1 degr inh = blocks degradation of human Wee1 kinase; P30291; 220,000 tested, 1.2% active; HeLa Luc-Wee1K328M stability, luciferase luminescence; 100% = proteasome inhibitor MG132 effect; reporter increase, % at 5 µM;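 active means activation above the mean of all tested compounds plus 3 SD, set per screening run, cut at about 8.8% in these data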;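 further: cells exposed to compound for 20 h before luminescence read; 0% = DMSO alone and 100% = MG132 at 30 µM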
Target sequence (P30291 whole entry K328M): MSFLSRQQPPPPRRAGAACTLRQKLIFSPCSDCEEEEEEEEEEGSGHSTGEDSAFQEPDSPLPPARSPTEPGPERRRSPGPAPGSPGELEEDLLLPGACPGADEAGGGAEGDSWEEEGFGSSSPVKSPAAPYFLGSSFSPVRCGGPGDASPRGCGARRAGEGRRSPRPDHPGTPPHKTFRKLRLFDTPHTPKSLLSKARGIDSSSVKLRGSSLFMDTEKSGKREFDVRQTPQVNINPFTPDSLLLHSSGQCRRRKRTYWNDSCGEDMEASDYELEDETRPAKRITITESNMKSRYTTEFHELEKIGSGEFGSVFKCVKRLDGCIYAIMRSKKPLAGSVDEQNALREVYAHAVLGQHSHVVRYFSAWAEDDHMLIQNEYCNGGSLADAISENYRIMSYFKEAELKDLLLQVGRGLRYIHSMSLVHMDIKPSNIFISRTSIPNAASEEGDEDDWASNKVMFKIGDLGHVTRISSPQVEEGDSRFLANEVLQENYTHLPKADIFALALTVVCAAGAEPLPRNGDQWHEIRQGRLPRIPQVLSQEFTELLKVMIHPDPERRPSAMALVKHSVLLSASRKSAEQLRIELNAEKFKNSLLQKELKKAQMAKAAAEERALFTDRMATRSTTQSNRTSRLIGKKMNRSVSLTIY
NPY-Y1 antag = antagonists of human neuropeptide Y receptor Y1; 200,000 tested, 1% active; AID 1040; inhibition, % at 3.6 µM; HEK293-CNG Y1 cells, membrane potential fluorescence; NPY at EC95, then isoproterenol;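 active means inhibition above the campaign mean inhibition of all tested compounds plus 3 SD, cut at about 20% in these data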;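 further: 0% = DMSO wells given NPY plus isoproterenol and 100% = isoproterenol alone without NPY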
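Test system – HEK293 Y1/CNG channel cell line · Also added – NPY agonist 25 nM, then isoproterenol 1 µM plus Ro 20-1724 25 µM · Compound dosing – one concentration, 3.6 µM, in 0.4% DMSO · Schedule – compound incubation 1 h at room temperature, readout 45 min post-stimulation · Technique – fluorescence, membrane potential probe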
NPY1 pot ag = human NPY-Y1 potentiation or agonism, primary screen; P25929; NPY-Y1 expressing cells, potentiator/agonist activation; activation, % at 3.6 µM; 220,000 tested, 0.37% active; in the data active means activation above about 33%, passing the limit was not always enough;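 further: cells stimulated with NPY at EC10 then isoproterenol at EC100; 0% = low agonist plus stimulus and 100% = saturating agonist plus stimulus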
Hsp70 act DR = dose-dependent Hsp70 transcriptional activation. 70 tested, 10% active. shares compounds with Hsp70 act. calls only at 99 µM. HeLa hsp70.1pr-luc reporter, luciferase luminescence;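 active means over 50% activation at some tested dose; inactive means under 50% activation at every tested dose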
NPY-Y1 confirm = human NPY-Y1 potentiation or agonism, confirmation | 280 tested, 20% active | activation, % at 3.6 µM | cell-based NPY-Y1 potentiator/agonist assay | shares compounds with NPY1 pot ag; in the data active means activation above about 45%;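 further: cells challenged with NPY at its EC10 plus isoproterenol stimulus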
NPY-Y2 counter = NPY-Y2 potentiation or agonism as NPY-Y1 counter-screen | shares compounds with NPY1 pot ag | HEK293-CNG cells, membrane-potential fluorescence (FLIPR), 1536-well | activation, % at 3.6 µM | 280 tested, 20% active | AID 1649; in the data active means activation above about 33%
NPY-Y1 agonist = counter-screen for NPY-Y1 potentiators: agonists of human NPY-Y1; shares compounds with NPY1 pot ag; HEK293 Y1-CNGC, membrane potential fluorescence, agonist mode; activation, % at 3.6 µM; 280 tested, 50% active;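 active means percent activation above the mean of DMSO-only control wells plus 3 SD of those wells, cut at about 18% in these data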;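 further: cells challenged with isoproterenol plus Ro 20-1724 with no NPY in test wells; Y1 agonism lowers isoproterenol-driven cAMP and reduces probe fluorescence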
NPY-Y2 agonist = activates human NPY-Y2, counter-screen for NPY-Y1 hits | shares compounds with NPY1 pot ag | HEK293 Y2-CNGC, membrane potential fluorescence, agonist mode | activation, % at 3.6 µM | 280 tested, 67% active | AID 1698;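 active means activation above the solvent-only control wells' mean plus 3 SD, cut at about 11% in these data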;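 further: 0% = DMSO with isoproterenol and 100% = 40 nM NPY maximal response; agonism lowers cAMP so well fluorescence drops in active wells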
CNGC counter = counter-screen for NPY-Y1 potentiators or agonists: CNG channel inhibitors | shares compounds with NPY1 pot ag | HEK293-CNG parental, isoproterenol cAMP, membrane potential fluorescence | inhibition, % at 3.6 µM | 280 tested, 42% active | AID 1704;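 active means inhibition above the mean of stimulated solvent-only control wells plus 3 SD, cut at about 22% in these data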;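 further: 0% = isoproterenol-stimulated DMSO wells and 100% = unstimulated DMSO wells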
Wee1 stab conf = human Wee1 degradation inhibition, confirmation | shares compounds with Wee1 degr inh | 1,100 tested, 4% active | HeLa Luc-Wee1K328M degradation, luminescence; vehicle 0%, proteasome-blocked wells 100% | activation, % at 5 µM; in the data active means activation above about 8.9%
Active calls of the source: *; i = inactive; / = no result shown; + = active, no number. Rows were chosen to be rich in hits. Some 3% of all compounds tested hit in one or more screens of this group.

SMILES | Hsp70 act | NPY2 pot ag | NPY Y2 blocker | Wee1 degr inh | NPY-Y1 antag | NPY1 pot ag | NPY-Y1 confirm | NPY-Y2 counter | NPY-Y1 agonist | NPY-Y2 agonist | CNGC counter | others
N#Cc1ccc(NC(=O)c2nc(-c3ccccc3)n(-c3ccccc3)n2)cc1 | 6.7* | -5 | 1 | -3 | -1 | -6 | / | / | / | / | / | Hsp70 act DR=i
O=C1/C(=C/c2ccncc2)CCC/C1=C\c1ccncc1 | 210* | -7 | / | 6 | 2 | -7 | / | / | / | / | / | Hsp70 act DR=+
COc1ccc(NC(=O)c2cc(S(=O)(=O)N3CCCC3)oc2C)cc1 | / | 8 | / | 2 | / | 10 | / | / | / | / | /
CCCC(=O)N1CCN(c2ccc(NC(=O)c3ccc([N+](=O)[O-])o3)cc2Cl)CC1 | 35* | -4 | / | 1 | 4 | -20 | / | / | / | / | / | Hsp70 act DR=i
CCn1ccnc1CN1CCc2c([nH]c3ccccc23)C1C(C)(C)C (stereo not given) | 0 | 15 | / | -3 | -5 | 34* | 16 | 11 | 7 | 22* | 11
CC(OC(=O)Cc1coc2cc3c(cc12)CCC3)C(=O)NC(N)=O (stereo not given) | 0 | -10 | / | 2 | 3 | -5 | / | / | / | / | /
C=CC(=O)N1c2ccccc2Sc2ccc(NC(=O)OCC)cc21 | 0 | 20 | 3 | 2 | -3 | 42* | 24 | 17 | 20* | 13* | 15
CCCn1c(SCC(=O)Nc2nnc(C)s2)nnc1-c1ccoc1C | 0 | 5 | 0 | 1 | 4 | -9 | / | / | / | / | /
Cc1ccc(NS(=O)(=O)c2cc(NC(=O)c3cc4c(s3)CCCC4)ccc2C)c(C)c1 | 0 | 7 | 1 | 6 | 0 | -6 | / | / | / | / | /
CC1=NN(c2ccccc2)C(=O)/C1=C\c1cn(-c2ccccc2)nc1C | 0 | 9 | / | 4 | -3 | -2 | / | / | / | / | /
Cc1cccc(OCc2nc(C#N)c(N3CCCC3)o2)c1 | / | -22 | / | 3 | / | -9 | / | / | / | / | /
O=C1OCCC1Sc1nc(-c2ccccc2)cs1 (stereo not given) | 0 | 3 | 2 | 3 | 7 | 9 | / | / | / | / | /
CC1CCN(S(=O)(=O)c2cc(C(=O)N3CCN(c4ncccn4)CC3)ccc2Br)CC1 | 0 | -5 | 6 | 1 | 1 | -26 | / | / | / | / | /
C=CCn1c(SCC(=O)Nc2sccc2C(N)=O)nc2ccc(Cl)cc2c1=O | 0 | 13 | -2 | 7 | -5 | 38* | 23 | 18 | 2 | 19* | 9
CC(Oc1cc(C(F)(F)F)cc(C(F)(F)F)c1)C(=O)NC(N)=O (stereo not given) | 0 | 24 | 3 | -3 | -13 | 49* | 46* | 29 | 34* | 32* | 36*
CC1=NOC(=O)/C1=C\c1ccc(-c2ccc(Cl)cc2Cl)o1 | 5.8* | 4 | 3 | 4 | 11 | -17 | / | / | / | / | / | Hsp70 act DR=i
CC(=O)C1=C(O)C(=O)N(c2ccc(C)cc2)C1c1ccc([N+](=O)[O-])cc1 (stereo not given) | 0 | -4 | / | 9 | -7 | -6 | / | / | / | / | /
Cc1ccc(C(=O)Nc2ccc3c(c2)CCC3)cc1 | 0 | 3 | / | -1 | 0 | 5 | / | / | / | / | /
Cc1nc2ccc(F)cc2cc1C(=O)NCc1ccco1 | 0 | 22 | -1 | -2 | 8 | 4 | / | / | / | / | /
COc1ccc(NC(=O)/C(Cl)=C(/Cl)S(=O)Cc2ccccc2)cn1 (stereo not given) | 22* | -3 | 3 | 17* | -8 | 9 | / | / | / | / | / | Hsp70 act DR=i;Wee1 stab conf=25*
Cc1cccc(Nc2c(-c3ccc(O)cc3)nc3ncccn23)c1 | 0 | 29 | / | 4 | -3 | 40* | 32 | 29 | 16 | 31* | 23*
Cn1c(=O)c2c(ncn2CC(O)CNc2ccc(Br)cc2)n(C)c1=O (stereo not given) | 0 | 6 | 2 | 1 | 5 | -13 | / | / | / | / | /
Cc1[nH]c2ccccc2c1/C=C/C(=O)c1ccncc1 | / | 11 | / | -4 | / | 18 | / | / | / | / | /
COc1ccccc1N1CCN(C2CC(=O)N(C)C2=O)CC1 (stereo not given) | 0 | -16 | / | 2 | 2 | -13 | / | / | / | / | /
CCNC(=O)N1c2ccc(OCC)cc2C(C)=CC1(C)C | 0 | 5 | 1 | -2 | -4 | -5 | / | / | / | / | /
SMILES | Hsp70 act | NPY2 pot ag | NPY Y2 blocker | Wee1 degr inh | NPY-Y1 antag | NPY1 pot ag | NPY-Y1 confirm | NPY-Y2 counter | NPY-Y1 agonist | NPY-Y2 agonist | CNGC counter | others
O=C(CNC(=O)c1ccco1)N=Nc1c(O)n(CCc2ccccc2)c2ccccc12 | / | -32 | / | 1 | / | -9 | / | / | / | / | /
COc1ccc(CN2C(=O)c3ccccc3C2C(=O)NC2CCCC2)c(OC)c1 (stereo not given) | 0 | 4 | -1 | -3 | 6 | 2 | / | / | / | / | /
COc1ccc(/C=N/NC(=O)c2cc(C3CC3)[nH]n2)cc1OC | / | -7 | / | 2 | / | 15 | / | / | / | / | /
CC(C)C(=O)N1CCN(c2ccc(NC(=O)c3ccc([N+](=O)[O-])o3)cc2Cl)CC1 | 74* | -31 | / | 6 | 1 | -14 | / | / | / | / | / | Hsp70 act DR=i
Cc1ccc(NC(=O)COC(=O)c2ccc([N+](=O)[O-])o2)cc1S(=O)(=O)N1CCCCC1 | 0 | 5 | / | 0 | 9 | 41* | -7 | -2 | -14 | -4 | 5
OC(CNCCc1ccccc1)COc1ccc(OCC(O)CNCCc2ccccc2)cc1 (stereo not given) | / | 1 | / | 0 | / | -6 | / | / | / | / | /
COc1ccc2c(c1)c(/C=N/Nc1nc3ccccc3[nH]1)c(C)n2C | / | 29 | / | -1 | / | 42* | 60* | 47* | 42* | 50* | 36*
C=CS(=O)(=O)c1ccc(Oc2ccc(S(=O)(=O)C=C)cc2)cc1 | 48* | 4 | 2 | 15* | 3 | 31 | / | / | / | / | / | Hsp70 act DR=i;Wee1 stab conf=14*
